# Experimental data: ChEMBL document CHEMBL2412978, “Effect of ring-constrained phenylpropyloxyethylamines on sigma receptors” (Bioorg Med Chem, 2013)
# Calls of active or inactive are those of the source. The rule behind the calls is not given here.
# What was measured:
# Mus musculus [1] = test: Anticonvulsant activity in Swiss Webster mouse assessed as reversal of cocaine-induced loss of righting reflexes at 30 mg/kg, ip administered 15 mins before cocaine challenge measured after 30 mins; type: functional, organism-based; set-up: dose 30 mg/kg
# In short: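 Male Swiss Webster mice, n = 10/group, given test compound ip (0, 1, 10 or 30 mg/kg) 15 min before a convulsive dose of cocaine (70 mg/kg ip). Animals observed for convulsions for 30 min after cocaine injection. Groups compared by Fisher's exact test.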
# Rattus norvegicus = species on record: Rattus norvegicus; test: Selectivity ratio of Ki for sigma 2 receptor in rat brain homogenates to Ki for sigma 1 receptor in rat brain homogenates; type: tissue-based
# [2] = Displacement of [3H]di-o-tolylguanidine from sigma 2 receptor in rat brain homogenates after 120 mins by liquid scintillation counting; type: tissue-based
# Mus musculus [3] = test: Anticonvulsant activity in ip dosed Swiss Webster mouse assessed as reversal of cocaine-induced loss of righting reflexes administered 15 mins before cocaine challenge measured after 30 mins; type: functional, organism-based
# In short: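 Male Swiss Webster mice, n = 10 per group, given test compound ip (0–30 mg/kg range across doses including vehicle 0) 15 min before convulsive cocaine 70 mg/kg ip. Animals watched 30 min after cocaine for occurrence of convulsions; groups compared by Fisher's exact test.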
# Mu-type opioid receptor = Mu-type opioid receptor (Homo sapiens, UniProt P35372); test: Displacement of [3H]DAMGO from human mu opioid receptor expressed in CHO cells after 120 mins by liquid scintillation counting; type: cell-based
# In short: (§1)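 Membranes from CHO cells stably expressing human μ, δ or κ opioid receptor. Radioligands: μ 1.3 nM [3H]DAMGO, δ 1.2 nM [3H]DPDPE, κ 1.7 nM [3H]U69,593; nonspecific with 1 μM of the matching unlabelled ligand.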
# [4] = target: Kappa-type opioid receptor (Homo sapiens, UniProt P41145); test: Displacement of [3H]U69,593 from human kappa opioid receptor expressed in CHO cells after 120 mins by liquid scintillation counting; type: cell-based; in short: as §1
# Chain of Kappa-type opioid receptor (P41145 whole entry): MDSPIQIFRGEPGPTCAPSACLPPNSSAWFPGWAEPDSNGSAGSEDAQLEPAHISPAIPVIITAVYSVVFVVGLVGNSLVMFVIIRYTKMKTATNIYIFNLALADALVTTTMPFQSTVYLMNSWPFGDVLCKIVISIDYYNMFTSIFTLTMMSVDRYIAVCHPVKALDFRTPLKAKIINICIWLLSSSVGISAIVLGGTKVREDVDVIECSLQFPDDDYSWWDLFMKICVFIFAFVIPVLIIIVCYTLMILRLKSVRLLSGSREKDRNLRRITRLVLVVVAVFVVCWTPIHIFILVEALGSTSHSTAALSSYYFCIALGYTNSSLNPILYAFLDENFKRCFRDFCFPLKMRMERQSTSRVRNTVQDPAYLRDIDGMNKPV
# Chain of Mu-type opioid receptor (P35372 whole entry): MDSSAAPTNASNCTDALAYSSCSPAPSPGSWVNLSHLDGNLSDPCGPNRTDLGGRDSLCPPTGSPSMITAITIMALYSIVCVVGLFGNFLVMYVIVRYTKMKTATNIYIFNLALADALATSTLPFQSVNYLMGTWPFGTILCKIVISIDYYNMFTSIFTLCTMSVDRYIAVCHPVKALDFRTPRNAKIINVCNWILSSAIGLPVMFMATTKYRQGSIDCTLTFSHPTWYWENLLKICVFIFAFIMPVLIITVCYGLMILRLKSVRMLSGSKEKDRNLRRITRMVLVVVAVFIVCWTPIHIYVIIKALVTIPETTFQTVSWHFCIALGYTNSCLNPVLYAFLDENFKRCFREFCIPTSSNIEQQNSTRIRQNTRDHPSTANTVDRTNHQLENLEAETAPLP
Compound,Activity (Mus musculus [1]),Ratio Ki (Rattus norvegicus),Ki [2],Activity (Mus musculus [3]),Ki (Mu-type opioid receptor),Ki [4]
CN(CCc1ccccc1)[C@H]1CCCC[C@@H]1O (relative stereo),Active,2,0.22 µM,,,
CN(CCCc1ccccc1)[C@H]1CCCC[C@@H]1OCCCc1ccccc1 (racemic),,,> 10 µM,,,
CN(CCCc1ccccc1)[C@H]1CCCC[C@@H]1O (relative stereo),,0.4,0.0067 µM,Dose-dependent effect,> 10 µM,
CN(CCc1ccccc1)[C@H]1CCCC[C@@H]1OCCCc1ccccc1 (relative stereo),,7,0.57 µM,,,21 µM
CN(C)[C@H]1CCCC[C@@H]1OC/C=C/c1ccccc1 (relative stereo),,240,1.1 µM,,,
CN(C)[C@H]1CCCC[C@@H]1OCCCc1ccccc1 (relative stereo),,65,3.8 µM,,,
c1ccc(CCN2CCCCC2)cc1 [1-PHENETHYLPIPERIDINE],,5,0.14 µM,,,
